Data: ChEMBL document CHEMBL1777739, “Design, synthesis, and biological activity of novel Magmas inhibitors” (Bioorg Med Chem Lett, 2011)
Calls of active or inactive are those of the source. The calls are words filed in the database; no cut-off is given here.

Tests used:
Saccharomyces cerevisiae [1] = test: Inhibition of TIM16-mediated Saccharomyces cerevisiae J47D proliferation in log phase at 100 uM measured for every 30 mins
Outline: (§1)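 Log-phase S. cerevisiae J47D plated at 1.5 × 10⁴ cells/well in YEPD. Compounds in DMSO added across 0–1 mM, triplicate wells, 1% final DMSO. Cultured at 30 °C with OD600 read every 30 min. n = 3; each experiment done at least twice independently.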

Saccharomyces cerevisiae [2] = test: Inhibition of TIM16-mediated Saccharomyces cerevisiae J47D proliferation in log phase at 10 uM measured for every 30 mins; outline: as §1
Saccharomyces cerevisiae [3] = test: Inhibition of TIM16-mediated Saccharomyces cerevisiae J47D proliferation in log phase at 1 uM measured for every 30 mins; outline: as §1
[4] = Solubility of the compound at 1 mM; type: physicochemical; details: 1000 µM
Saccharomyces cerevisiae [5] = test: Inhibition of TIM16-mediated Saccharomyces cerevisiae J47D proliferation in log phase at 1 mM measured for every 30 mins; outline: as §1
[6] = Binding affinity to Saccharomyces cerevisiae Magmas by fluorometric titration
Outline: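 Intrinsic Trp/Tyr fluorescence of yeast Magmas (3 µM, unit as printed) in 50 mM Bis–Tris pH 7.1, 25 °C. Excitation 295 nm, emission read at 365 nm. Ligand titrated from 0 to […] using freshly made stock. Dilution kept ≤10% and corrected for. Kd obtained by fitting intensity versus total ligand concentration to a single-site binding equation.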

Saccharomyces cerevisiae [7] = test: Inhibition of Saccharomyces cerevisiae TIM16 N84T mutant-mediated proliferation up to 60 mins
Outline: (§2)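 Yeast whose wild-type TIM16 plasmid was lost on FOA selection, carrying plasmid-borne Tim16 N84T or A104S mutants, cultured in YEPD at 30 °C. Compound added at graded concentrations in DMSO (1% final), triplicate wells. OD600 read every 30 min; compared with the wild-type plasmid strain.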

[8] = system: T1, Saccharomyces cerevisiae [A104S]; test: Inhibition of Saccharomyces cerevisiae TIM16 A104S mutant-mediated proliferation up to 60 mins; outline: as §2
T1 sequence (whole entry): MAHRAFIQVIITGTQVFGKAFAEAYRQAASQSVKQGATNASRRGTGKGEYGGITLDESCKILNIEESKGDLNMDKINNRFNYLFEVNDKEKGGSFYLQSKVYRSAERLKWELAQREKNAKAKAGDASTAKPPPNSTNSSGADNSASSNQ

Row | SMILES | inhibition (Saccharomyces cerevisiae [1]) | inhibition (Saccharomyces cerevisiae [2]) | inhibition (Saccharomyces cerevisiae [3]) | solubility [4] | inhibition (Saccharomyces cerevisiae [5]) | Kd [6] [µM] | inhibition (Saccharomyces cerevisiae [7]) | inhibition [8]
1 | Brc1ccc2c(c1)C=CC(c1ccccc1)O2 (stereo not drawn) | Active | Active | inactive | – | Active | – | – | –
2 | Clc1ccc2c(c1)C=CC(c1ccccc1)O2 (stereo not drawn) | Active | inactive | inactive | Insoluble | – | – | – | –
3 | CCC1=C(C)/C(=C/c2ccc(C(=O)NC(=N)N)cc2)CCC1(C)C | Active | Active | inactive | – | Active | 33.5 | inactive | Active

The remaining lines, values ahead:

Row | inhibition (Saccharomyces cerevisiae [1]) | inhibition (Saccharomyces cerevisiae [2]) | inhibition (Saccharomyces cerevisiae [3]) | solubility [4] | inhibition (Saccharomyces cerevisiae [5]) | Kd [6] [µM] | inhibition (Saccharomyces cerevisiae [7]) | inhibition [8] | SMILES
4 | Active | inactive | inactive | Insoluble | – | – | – | – | CCCCCCCCC1C=Cc2cc([N+](=O)[O-])ccc2O1 (stereo not drawn)
5 | inactive | inactive | inactive | – | inactive | – | – | – | O=[N+]([O-])c1ccc2c(c1)C=CC(c1ccccc1)O2 (stereo not drawn)
